The text below walks through data of ChEMBL document CHEMBL4049455, “Discovery of a B-Cell Lymphoma 6 Protein-Protein Interaction Inhibitor by a Biophysics-Driven Fragment-Based Approach” (J Med Chem, 2017).

Active and inactive are the calls of the source. The calls are words filed in the database; no cut-off is given here.

Test [1] concerns the target T1, B-cell lymphoma 6 protein (Homo sapiens, UniProt P41182). Description: Binding affinity to recombinant RED-NHS labeled BCL6 BTB domain (unknown origin) expressed in Escherichia coli BL21 (DE3) after 10 mins by microscale thermophoresis method. (MST reads how a fluorescent partner responds to local heating, with and without ligand.)
In test [2] the target is T1, B-cell lymphoma 6 protein. Description: Binding affinity to captured wild-type human biotinylated Avi-tagged BCL6 BTB domain (5 to 129 amino acid residues) expressed in Escherichia coli BL21 (DE3) by SPR analysis. (In general: SPR reads the build-up and loss of mass on a sensor chip optically.)
The target of test [3] is T1, B-cell lymphoma 6 protein. Description: Binding affinity to 6His-tagged human BCL6 BTB domain (7 to 128 amino acid residues) expressed in Escherichia coli Rosetta (DE3) after 1 min by fluorescence polarization assay. Background: In fluorescence polarisation assays a small probe gives low polarisation when free and higher when bound to something large.
The test system of test [4] is B-cell lymphoma 6 protein (Homo sapiens), P41182 [C8Q,C67R,C84N]. Description: Binding affinity to human biotinylated His/Avi/SUMO/FLAG-tagged BCL6 BTB domain (5 to 129 amino acid residues) C8Q/C67R/C84N triple mutant expressed in Escherichia coli BL21 (DE3) by STD-NMR spectroscopy. Summed up:
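STD-NMR was run on a sample of 400 μM ligand with 20 μM BCL6 BTB at 15 °C, using 32 scans. On- and off-resonance saturation was at 0.4 and 30 ppm, with 2.0 s total saturation. Binding was read as signal decrease on on-resonance irradiation.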

The test system is the same in test [5]. Description: Inhibition of BCoR peptide binding to human biotinylated His/Avi/SUMO/FLAG-tagged BCL6 BTB domain (5 to 129 amino acid residues) C8Q/C67R/C84N triple mutant expressed in Escherichia coli BL21 (DE3) by SPR competition assay.
Test [6] has as its target T2, B-cell lymphoma 6 protein (Homo sapiens, UniProt P41182, C67R/C84N/C8Q). Description: Binding affinity to captured human biotinylated Avi-tagged BCL6 BTB domain (5 to 129 amino acid residues) C8Q/C67R/C84N triple mutant expressed in Escherichia coli BL21 (DE3) by SPR analysis. Summed up:
(§1)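 Biacore 4000 SPR. Biotinylated BTB (mutant or wild-type) was captured, and wild-type was also amine-coupled on a separate spot, with NeutrAvidin detected as a reference spot. Responses were referenced between spots. Fragments were run from a top concentration of 1 mM in 2-fold dilutions. KD came from equilibrium response plotted against concentration, with BCoR peptide (100 μM) as the positive control.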

Test [7] addresses T1, B-cell lymphoma 6 protein. Description: Binding affinity to coupled wild-type human biotinylated Avi-tagged BCL6 BTB domain (5 to 129 amino acid residues) expressed in Escherichia coli BL21 (DE3) by SPR analysis. The method in brief: as §1
The target of test [8] is T1, B-cell lymphoma 6 protein. Description: Binding affinity to wild-type human biotinylated Avi-tagged BCL6 BTB domain (5 to 129 amino acid residues) expressed in Escherichia coli BL21 (DE3) using 1 % DMSO by SPR analysis. Summed up: (§2)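 SPR (Biacore 4000) binding of BCoR peptide to immobilized wild-type or Cys-mutant BTB in running buffer containing 1%, 3% or 5% DMSO. Peptide ran from a top concentration of 100 μM in 2-fold dilutions. KD and Rmax were fitted from equilibrium response against peptide concentration.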

Test [9] has as its target T1, B-cell lymphoma 6 protein. Kind of test: Binding affinity to wild-type human biotinylated Avi-tagged BCL6 BTB domain (5 to 129 amino acid residues) expressed in Escherichia coli BL21 (DE3) using 3 % DMSO by SPR analysis. The method in brief: as §2
Test [10] deals with T1, B-cell lymphoma 6 protein. Kind of test: Binding affinity to wild-type human biotinylated Avi-tagged BCL6 BTB domain (5 to 129 amino acid residues) expressed in Escherichia coli BL21 (DE3) using 5 % DMSO by SPR analysis. The method in brief:
as §2

For test [11], the system named is B-cell lymphoma 6 protein (Homo sapiens), P41182 [C8Q,C67R,C84N]. Description: (§3) Binding affinity to human biotinylated Avi-tagged BCL6 BTB domain C8Q/C67R/C84N triple mutant expressed in Escherichia coli BL21 (DE3) using 1 % DMSO by SPR analysis. Summed up:
as §2

The target of test [12] is T2, B-cell lymphoma 6 protein. The description is as §3. The method in brief: as §2
Test [13] deals with B-cell lymphoma 6 protein (Homo sapiens), P41182 [C8Q,C67R,C84N]. Description: (§4) Binding affinity to human biotinylated Avi-tagged BCL6 BTB domain C8Q/C67R/C84N triple mutant expressed in Escherichia coli BL21 (DE3) using 3 % DMSO by SPR analysis. Summed up: as §2
Test [14] concerns the target T2, B-cell lymphoma 6 protein. The test is described as §4. Summed up: as §2
The test system of test [15] is B-cell lymphoma 6 protein (Homo sapiens), P41182 [C8Q,C67R,C84N]. Description: (§5) Binding affinity to human biotinylated Avi-tagged BCL6 BTB domain C8Q/C67R/C84N triple mutant expressed in Escherichia coli BL21 (DE3) using 5 % DMSO by SPR analysis. The method in brief: as §2
In test [16] the target is T2, B-cell lymphoma 6 protein. The test is described as §5. Summed up:
as §2

Usually Kd stands for a measure of binding affinity in units of concentration. As for `O=C(O)CC(C(=O)O)N1C(=O)/C(=C2/C(=O)Nc3ccc(Br)cc32)SC1=S` (stereo not drawn), the Kd in test [1] was 129 µM.
Consider `O=C1Cc2cc(Nc3ncncc3Cl)ccc2N1`, for which the Kd in test [2] came to 9.3 µM.
Consider `CO[C@H]1/C=C/O[C@@]2(C)Oc3c(C)c(O)c4c(O)c(cc(O)c4c3C2=O)NC(=O)/C(C)=C\C=C\[C@H](C)[C@H](O)[C@@H](C)[C@@H](O)[C@@H](C)[C@H](OC(C)=O)[C@@H]1C` [RIFAMYCIN], for which, in test [3], binding was put at a Kd of 1000 µM.
For `Nc1ncnc(Nc2ccccc2)n1`, the outcome in test [4] was Active. Also, the inhibition entry in [5] was “Active”.
Take `Nc1nccc(Nc2ccccc2)n1`: in test [2], binding was put at a Kd of 3000 µM.
As for `Nc1ncc(F)c(Nc2ccccc2)n1`, in test [2], binding was characterised by a dissociation constant (Kd) of 180 µM.
As to Ac-RSEIISTAPSSWVVPPK-OH, the Activity entry in test [2] is “Dose-dependent effect”. For the same molecule, the Kd came to 17 µM in test [2]; 40 µM in test [6]; 14 µM in test [7]; 7.5 µM in [8]; 9.3 µM in [9]; 12 µM in test [10]. Moreover, the equilibrium dissociation constant (Kd) stood at 17 µM in [12], 21 µM in test [14] and 25 µM in test [16]. In addition, the Rmax amounted to 245 RU in test [8]; 242 RU in test [9]; 243 RU in [10]; 311 RU in [11]; 302 RU in [13]; 304 RU in test [15].
